Data reported in ChEMBL document CHEMBL5042523, “Novel Macrocyclic Peptidomimetics Targeting the Polo-Box Domain of Polo-Like Kinase 1” (J Med Chem, 2022).
The source made the active and inactive calls. The rule behind the calls is not given here. Where a SMILES comes first, the peptide text is derived from it. [ ]: non-standard residue; d: D form. pT = C[C@@H](OP(=O)(O)O)[C@H](N)C(=O)O

Legend:
[1] = Drug uptake in Wistar rat administered iv measured after 5 to 30 mins by PET imaging analysis; format: ADME, organism-based; settings: in vivo, time 5-30 min
[2] = target: Serine/threonine-protein kinase PLK2 (Homo sapiens) (UniProt Q9NYY3); test: Binding affinity to PlK2-PBD (unknown origin) using 5-carboxyfluorescein-Ahx-GPMQTS-pT-PKNG as substrate measured after 30 min by fluorescence polarization assay
Sequence of Serine/threonine-protein kinase PLK2 (Homo sapiens) (Q9NYY3 whole entry, looked up): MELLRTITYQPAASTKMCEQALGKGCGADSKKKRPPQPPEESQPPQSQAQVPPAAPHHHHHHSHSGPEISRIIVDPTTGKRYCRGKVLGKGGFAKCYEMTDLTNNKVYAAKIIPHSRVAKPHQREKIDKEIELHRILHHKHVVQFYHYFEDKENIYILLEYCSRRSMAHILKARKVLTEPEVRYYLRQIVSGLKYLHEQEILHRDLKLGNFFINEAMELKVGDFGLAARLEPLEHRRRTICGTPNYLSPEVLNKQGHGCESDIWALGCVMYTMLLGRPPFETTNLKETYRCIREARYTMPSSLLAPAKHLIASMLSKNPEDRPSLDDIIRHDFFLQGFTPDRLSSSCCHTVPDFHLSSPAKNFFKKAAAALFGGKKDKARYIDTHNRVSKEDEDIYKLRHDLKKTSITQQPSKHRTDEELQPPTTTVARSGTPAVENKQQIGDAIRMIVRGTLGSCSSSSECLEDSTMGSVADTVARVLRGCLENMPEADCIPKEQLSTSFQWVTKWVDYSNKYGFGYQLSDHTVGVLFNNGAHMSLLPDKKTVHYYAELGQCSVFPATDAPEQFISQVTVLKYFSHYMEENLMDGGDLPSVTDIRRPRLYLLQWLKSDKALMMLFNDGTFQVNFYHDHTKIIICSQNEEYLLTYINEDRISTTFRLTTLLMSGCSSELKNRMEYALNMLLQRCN
Method in brief: (§1)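 Competitive fluorescence polarization. E. coli-purified PBD used at its EC85 with 10 nM (final) 5-carboxyfluorescein-labelled phosphopeptide: GPMQTS-pT-PKNG probe for Plk2, GPLATS-pT-PKNG probe for Plk3. Buffer was 10 mM Tris-Cl pH 8.0, 1 mM EDTA, 50 mM NaCl, 0.01% NP-40, with test peptide over a concentration range. Polarization read 30 min after mixing. Three independent experiments.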

[3] = target: Serine/threonine-protein kinase PLK3 (Homo sapiens) (UniProt Q9H4B4); test: Binding affinity to PlK3-PBD (unknown origin) using 5-carboxyfluorescein-Ahx-GPLATS-pT-PKNG as substrate measured after 30 min by fluorescence polarization assay; method in brief: as §1
Sequence of Serine/threonine-protein kinase PLK3 (Homo sapiens) (Q9H4B4 whole entry, looked up): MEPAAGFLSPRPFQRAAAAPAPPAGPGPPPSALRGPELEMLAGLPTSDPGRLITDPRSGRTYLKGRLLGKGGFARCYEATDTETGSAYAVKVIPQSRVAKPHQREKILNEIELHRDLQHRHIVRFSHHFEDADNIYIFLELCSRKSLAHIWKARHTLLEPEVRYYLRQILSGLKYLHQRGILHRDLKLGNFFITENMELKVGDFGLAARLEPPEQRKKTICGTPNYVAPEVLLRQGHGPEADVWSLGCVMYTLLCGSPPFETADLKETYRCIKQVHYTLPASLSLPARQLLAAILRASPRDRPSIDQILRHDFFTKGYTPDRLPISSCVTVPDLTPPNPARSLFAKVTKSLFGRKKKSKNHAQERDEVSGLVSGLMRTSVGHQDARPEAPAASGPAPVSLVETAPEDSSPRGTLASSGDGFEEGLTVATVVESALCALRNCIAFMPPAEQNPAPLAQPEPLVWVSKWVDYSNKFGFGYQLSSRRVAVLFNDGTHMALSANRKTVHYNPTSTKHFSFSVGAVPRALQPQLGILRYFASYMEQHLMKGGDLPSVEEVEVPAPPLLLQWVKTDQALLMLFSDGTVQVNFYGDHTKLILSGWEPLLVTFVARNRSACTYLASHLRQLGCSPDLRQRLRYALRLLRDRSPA

[4] = test system: HeLa; test: Antiproliferative activity against human HeLa cell assessed as viable cells measured after 2 days by MTS assay; format: functional, cell-based; settings: time 2.0 day
Method in brief: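 HeLa cells, asynchronously growing, seeded at 2000 cells/100 μL in triplicate. Compound added for 24 h, then medium replaced and compound given for another 24 h (48 h continuous). MTS reagent added for 1–4 h at 37 °C, 5% CO2. Absorbance read at 490 nm. Three independent experiments, mean relative signal with s.d.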

| Drug uptake [1] | Activity [2] | Activity [3] | Structure (SMILES) | Activity [4] |
| --- | --- | --- | --- | --- |
| Not Active | – | – | COC(=O)[C@H](CC(C)C)NC(=O)[C@@H]1CCCN1C(=O)[C@@H](NC(=O)[C@H](CO)NC(=O)[C@H](CCC(N)=O)NC(=O)[C@H](CCSC)NC(=O)[C@@H]1CCCN1)[C@@H](C)OP(=O)(O)O (H-PMQS[pT]PL-OMe) | – |
| – | inactive | inactive | COC(=O)[C@H](CC(C)C)NC(=O)[C@@H]1CC[C@H]2OCCNC(=O)CC[C@H](NC(=O)c3cc(OCC(C)C)cc(OCC(C)C)c3)C(=O)N[C@@H](CO)C(=O)N[C@@H]([C@@H](C)OP(=O)(O)O)C(=O)N21 | Active |
